Reference: ChEMBL document CHEMBL1687707, “Changes in the plasmodial surface anion channel reduce leupeptin uptake and can confer drug resistance in Plasmodium falciparum-infected erythrocytes” (Antimicrob Agents Chemother, 2008)
Active and inactive are the calls of the source. The calls are words filed in the database; no cut-off is given here.

Assays:
Plasmodium falciparum [1] = test: Antimicrobial activity against leupeptin resistant-Plasmodium falciparum HB3-leuR1 mutant infected in erythrocytes assessed as growth inhibition after 72 hrs by SYBR Green I-based fluorescence assay; assay type: functional, organism-based; settings: HB3-leuR1, 72 h
In short: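 Sorbitol-synchronized cultures seeded at 0.2–0.5% parasitemia, 5% hematocrit in RPMI 1640/25 mM HEPES/2% serum/hypoxanthine. Incubated 72 h at 37°C in 5% O₂-5% CO₂. Freeze-thaw, then SYBR green I, 30 min dark, fluorescence 485/528 nm. Triplicate means with background subtracted (20 μM chloroquine-killed cultures). IC50 by nonlinear fit, three or more experiments.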

Plasmodium falciparum [2] = test: Antimicrobial activity against wild type Plasmodium falciparum HB3 infected in erythrocytes assessed as growth inhibition after 72 hrs by SYBR Green I-based fluorescence assay; assay type: functional, organism-based; settings: HB3, 72 h
Plasmodium falciparum [3] = test: Antimicrobial activity against wild type Plasmodium falciparum HB3 infected in erythrocytes assessed as growth inhibition after 5 days by SYBR Green I-based fluorescence assay; settings: HB3, 5 days
Plasmodium falciparum [4] = test: Antimicrobial activity against leupeptin resistant-Plasmodium falciparum HB3-leuR1 mutant infected in erythrocytes assessed as growth inhibition after 5 days by SYBR Green I-based fluorescence assay; settings: HB3-leuR1, 5 days
[5] = Inhibition of PSAC-mediated sorbitol uptake in erythrocytes infected with leupeptin resistant-Plasmodium falciparum HB3-leuR1 at 50 uM; assay type: cell-based
[6] = (§1) Activity of PSAS assessed as channel-mediated drug uptake measured by inhibition of papain-mediated substrate hydrolysis by Plasmodium falciparum HB3 infected erythrocyte cytosol harvested from cells incubated at 40 uM for 15 mins by Z-Phe-Arg-AMC substrate hydrolysis assay
In short: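 They were counted, then lysed at 20% hematocrit with 0.05% saponin. Cytosol from 10⁸ cells went into pH 5.5 acetate with 10 mM DTT and 150 ng/ml papain, then 50 μM Z-Phe-Arg-AMC. Rates came from 353/442 nm readings over 10 min; four experiments.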

[7] = as §1, with “mins in presence og PSAC antagonist NPF1” for “mins”; assay type: functional
In short: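 Erythrocyte cytosol was released with 0.05% saponin, and 10⁸-cell equivalents were incubated with 150 ng/ml papain and 10 mM DTT at pH 5.5. Z-Phe-Arg-AMC (50 μM) hydrolysis was read every 2 min for 10 min, given as percent inhibition; four experiments.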

[8] = Activity of PSAS assessed as channel-mediated drug uptake measured by inhibition of papain-mediated substrate hydrolysis by leupeptin resistant-Plasmodium falciparum HB3-leuR1 infected erythrocyte cytosol harvested from cells incubated at 40 uM for 15 mins by Z-Phe-Arg-AMC substrate hydrolysis assay
Plasmodium falciparum [9] = test: Antimicrobial activity against leupeptin resistant-Plasmodium falciparum HB3-leuR1 mutant infected in erythrocytes assessed as growth inhibition after 72 hrs in presence of PSAC antagonist NPF1 by SYBR Green I-based fluorescence assay; assay type: functional, organism-based
In short: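 SYBR green I growth assay for 72 h at 37°C using serial dilutions of several fixed molar ratios of leupeptin and NPF-1. IC50 of each agent interpolated for each ratio and plotted as an isobologram. Background subtracted using chloroquine-killed cultures.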

Falcipain 2 [10] = target: Falcipain 2 (Plasmodium falciparum, UniProt Q9N6S8); test: Inhibition of Cysteine protease falcipain-2 in Plasmodium falciparum HB3-leuR1 mutant infected erythrocytes by Z-Phe-Arg-AMC substrate hydrolysis assay
In short: (§2)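 Soluble extracts from trophozoite-infected erythrocytes enriched to 95–99% parasitemia (Percoll-sorbitol). Adjusted to 40 μg/ml protein in 0.1 M sodium acetate pH 5.5 with 10 mM DTT, with or without leupeptin. Prewarmed to 37°C; 50 μM Z-Phe-Arg-AMC added; fluorescence 353/442 nm read every 2 min. Rates by regression over 10–90 min, triplicate. K0.5 fit with Hill coefficient 1.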

Falcipain 2 [11] = target: T1, Falcipain 2 (Plasmodium falciparum, UniProt Q9N6S8); test: Inhibition of Cysteine protease falcipain-2 in Plasmodium falciparum HB3 infected erythrocytes by Z-Phe-Arg-AMC substrate hydrolysis assay
T1 sequence (Q9N6S8 whole entry): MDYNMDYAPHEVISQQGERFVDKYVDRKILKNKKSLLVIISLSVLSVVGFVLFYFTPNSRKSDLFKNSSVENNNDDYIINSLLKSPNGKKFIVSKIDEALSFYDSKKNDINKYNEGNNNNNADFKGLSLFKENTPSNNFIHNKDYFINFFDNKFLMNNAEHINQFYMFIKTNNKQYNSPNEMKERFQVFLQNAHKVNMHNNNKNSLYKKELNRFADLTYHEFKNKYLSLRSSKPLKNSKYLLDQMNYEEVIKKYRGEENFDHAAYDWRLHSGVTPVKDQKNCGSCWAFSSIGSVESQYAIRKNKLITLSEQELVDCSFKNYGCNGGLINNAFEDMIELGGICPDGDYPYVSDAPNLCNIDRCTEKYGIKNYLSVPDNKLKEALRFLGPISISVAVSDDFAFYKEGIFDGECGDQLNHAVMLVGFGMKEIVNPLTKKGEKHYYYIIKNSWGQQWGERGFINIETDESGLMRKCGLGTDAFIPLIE
In short: (§3)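 Soluble extracts came from trophozoite-infected cells enriched to 95–99% parasitemia. They were set at 40 μg/ml protein in 0.1 M sodium acetate pH 5.5 with 10 mM DTT and leupeptin, prewarmed to 37°C, then given 50 μM Z-Phe-Arg-AMC. Fluorescence (353/442 nm) was read every 2 min, with rates regressed over 10–90 min and triplicate means. K0.5 came from a 1:1 fit; n=4.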

Plasmodium falciparum [12] = test: Induction of parasite morphology changes in wild type Plasmodium falciparum HB3 infected in erythrocytes assessed as occurrence of enlarged digestive vacuoles by transmission electron microscopy; assay type: functional, organism-based
In short: (§4)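 For electron microscopy, infected erythrocytes were cultured with 100 μM leupeptin for 6 h. They were fixed overnight at 4°C in 2.5% glutaraldehyde/4% paraformaldehyde in 0.1 M cacodylate pH 7.4, postfixed in osmium tetroxide/ferricyanide and stained with uranyl acetate. Samples were Spurr-embedded, and thin sections were lead/uranyl stained and imaged at 80 kV.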

Plasmodium falciparum [13] = test: Induction of parasite morphology changes in leupeptin resistant-Plasmodium falciparum HB3-leuR1 mutant infected in erythrocytes assessed as occurrence of enlarged digestive vacuoles by transmission electron microscopy; assay type: functional, organism-based
[14] = target: T2, Cysteine protease falcipain-3 (Plasmodium falciparum, UniProt Q9NAW4); test: Inhibition of Cysteine protease falcipain-3 in Plasmodium falciparum HB3 infected erythrocytes by Z-Phe-Arg-AMC substrate hydrolysis assay; in short: as §3
T2 sequence (Q9NAW4 whole entry): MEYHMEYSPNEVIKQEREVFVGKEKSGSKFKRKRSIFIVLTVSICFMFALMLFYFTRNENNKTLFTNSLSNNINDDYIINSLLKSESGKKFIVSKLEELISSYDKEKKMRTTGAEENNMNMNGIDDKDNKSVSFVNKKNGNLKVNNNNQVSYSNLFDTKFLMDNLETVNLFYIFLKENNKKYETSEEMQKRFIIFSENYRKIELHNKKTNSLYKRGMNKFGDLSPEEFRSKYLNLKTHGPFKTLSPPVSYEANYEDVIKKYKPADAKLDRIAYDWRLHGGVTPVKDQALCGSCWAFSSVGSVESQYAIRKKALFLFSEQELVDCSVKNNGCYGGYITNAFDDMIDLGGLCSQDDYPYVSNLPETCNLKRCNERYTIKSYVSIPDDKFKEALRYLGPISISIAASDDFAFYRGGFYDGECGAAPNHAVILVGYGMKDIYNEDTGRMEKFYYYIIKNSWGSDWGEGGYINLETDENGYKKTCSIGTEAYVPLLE

[15] = target: Cysteine protease falcipain-3 (Plasmodium falciparum, UniProt Q9NAW4); test: Inhibition of Cysteine protease falcipain-3 in Plasmodium falciparum HB3-leuR1 mutant infected erythrocytes by Z-Phe-Arg-AMC substrate hydrolysis assay; in short: as §2
[16] = Inhibition of PSAC-mediated sorbitol uptake in erythrocytes infected with Plasmodium falciparum HB3 at 50 uM; assay type: cell-based
In short: (§5)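 Percoll-sorbitol-enriched trophozoite-infected cells were washed in PBS, then suspended at 0.5% hematocrit in 280 mM sorbitol, 20 mM sodium HEPES and 0.1 mg/ml BSA, pH 7.4, with PSAC antagonists. Osmotic lysis kinetics gave half-times, and K0.5 was fitted by nonlinear least squares.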

Plasmodium falciparum [17] = test: Reduction in formation of hemozoin crystals in wild type Plasmodium falciparum HB3 infected in erythrocytes at 100 uM for 6 hrs by transmission electron microscopy; assay type: functional, organism-based; in short: as §4
Plasmodium falciparum [18] = test: Reduction in formation of hemozoin crystals in leupeptin resistant-Plasmodium falciparum HB3-leuR1 mutant infected in erythrocytes at 100 uM for 6 hrs by transmission electron microscopy; assay type: functional, organism-based
In short: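 Infected erythrocytes cultured with 100 μM leupeptin for 6 h. Fixed overnight at 4°C in 2.5% glutaraldehyde-4% paraformaldehyde in cacodylate pH 7.4. Postfixed in osmium tetroxide-ferricyanide, stained with uranyl acetate, embedded in Spurr's resin. Thin sections stained with uranyl acetate/lead citrate and imaged at 80 kV.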

[19] = target: T3, Falcipain 2 (Plasmodium falciparum) (UniProt Q9N6S8); test: Inhibition of Cysteine protease falcipain-2 in Plasmodium falciparum HB3 infected erythrocytes assessed as slowing of substrate hydrolysis by Z-Phe-Arg-AMC substrate hydrolysis assay; in short: as §2
T3 sequence (whole entry): T1 sequence (Q9N6S8 whole entry)

[20] = target: T3, Falcipain 2 (Plasmodium falciparum); test: Inhibition of Cysteine protease falcipain-2 in Plasmodium falciparum HB3-leuR1 mutant infected erythrocytes assessed as slowing of substrate hydrolysis by Z-Phe-Arg-AMC substrate hydrolysis assay; in short: as §2
[21] = target: T4, Cysteine protease falcipain-3 (Plasmodium falciparum) (UniProt Q9NAW4); test: Inhibition of Cysteine protease falcipain-3 in Plasmodium falciparum HB3 infected erythrocytes assessed as slowing of substrate hydrolysis by Z-Phe-Arg-AMC substrate hydrolysis assay; in short: as §2
T4 sequence (whole entry): T2 sequence (Q9NAW4 whole entry)

[22] = target: T4, Cysteine protease falcipain-3 (Plasmodium falciparum); test: Inhibition of Cysteine protease falcipain-3 in Plasmodium falciparum HB3-leuR1 mutant infected erythrocytes assessed as slowing of substrate hydrolysis by Z-Phe-Arg-AMC substrate hydrolysis assay; in short: as §2
Plasmodium falciparum [23] = test: Reduction in hemozoin production in wild type Plasmodium falciparum HB3 infected in erythrocytes at 50 uM for 18 hrs by absorbance scan at 400 nm
Plasmodium falciparum [24] = test: Reduction in hemozoin production in leupeptin resistant-Plasmodium falciparum HB3-leuR1 mutant infected in erythrocytes at 50 uM for 18 hrs by absorbance scan at 400 nm
[25] = Inhibition of PSAC-mediated sorbitol uptake in erythrocytes infected with Plasmodium falciparum HB3 at 100 to 5000 uM by osmotic lysis half-time determination assay; assay type: cell-based; in short: as §5
[26] = Inhibition of PSAC-mediated sorbitol uptake in erythrocytes infected with leupeptin resistant-Plasmodium falciparum HB3-leuR1 by osmotic lysis half-time determination assay; assay type: cell-based
[27] = Inhibition of single PSAC in erythrocytes infected with Plasmodium falciparum HB3 at 100 to 5000 uM by cell attached patch clamp method; assay type: cell-based
In short: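 Cell-attached patch-clamp recordings were made on trophozoite-stage infected erythrocytes. Bath and pipette solutions were symmetric: 1,000 mM choline chloride, 115 mM NaCl, 10 mM MgCl₂, 5 mM CaCl₂ and 20 mM sodium HEPES, pH 7.4.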

[28] = Inhibition of single PSAC in erythrocytes infected with leupeptin resistant-Plasmodium falciparum HB3-leuR1 cell attached patch clamp method; assay type: cell-based

Work on `C[C@@H]1CC[C@H]2[C@@H](C)C(=O)O[C@@H]3O[C@@]4(C)CC[C@@H]1[C@]32OO4` [ARTEMISININ] yielded an IC50 (Plasmodium falciparum [1]) of 7.71 nM and an IC50 (Plasmodium falciparum [2]) of 8.36 nM.

Work on `CN(CC[C@H](N)CC(=O)N[C@H]1C=C[C@H](n2ccc(N)nc2=O)O[C@@H]1C(=O)O)C(=N)N` [BLASTICIDIN_S] yielded an IC50 (Plasmodium falciparum [3]) of 0.43 µM and an IC50 (Plasmodium falciparum [4]) of 1.15 µM.

`CC(C)C[C@H](NC(=O)[C@H]1O[C@@H]1C(=O)O)C(=O)NCCCCN=C(N)N` [E-64] showed an IC50 (Plasmodium falciparum [3]) of 3.69 µM and an IC50 (Plasmodium falciparum [4]) of 5.88 µM.

In the case of `CC(=O)N[C@@H](CC(C)C)C(=O)N[C@@H](CC(C)C)C(=O)N[C@H](C=O)CCCNC(=N)N` [LEUPEPTIN], the inhibition [5] is reported as “inactive”, the Activity [6] is reported as “Active” and the Activity [7] is reported as “inactive”. For the same compound, the Activity [8] was “inactive”, the “growth inhibition (GI)” value (Plasmodium falciparum [9]) was “inactive” and the IC50 (Falcipain 2 [10]) was 98 nM. The IC50 (Falcipain 2 [11]) was 87 nM, the Activity (Plasmodium falciparum [12]) was “Active” and the Activity (Plasmodium falciparum [13]) was “inactive”. The IC50 [14] was 87 nM, the IC50 [15] was 98 nM and the inhibition [16] was “inactive”. For the same compound, the Activity (Plasmodium falciparum [17]) was “Active”, the Activity (Plasmodium falciparum [18]) was “inactive” and the inhibition [19] was “Active”. For the same compound, the inhibition [20] was “Active”, the inhibition [21] was “Active” and the inhibition [22] was “Active”. The Activity (Plasmodium falciparum [23]) was “Active”, the Activity (Plasmodium falciparum [24]) was “inactive” and the IC50 (Plasmodium falciparum [3]) was 18 µM. The IC50 (Plasmodium falciparum [4]) was 74 µM.

Work on `CC(C)CC(=O)N[C@H](C(=O)N[C@H](C(=O)N[C@@H](CC(C)C)[C@@H](O)CC(=O)N[C@@H](C)C(=O)N[C@@H](CC(C)C)[C@@H](O)CC(=O)O)C(C)C)C(C)C` [PEPSTATIN] yielded an IC50 (Plasmodium falciparum [3]) of 39.2 µM and an IC50 (Plasmodium falciparum [4]) of 29.4 µM.

In the case of `O=C(CCc1ccc(O)cc1)c1c(O)cc(O)cc1O[C@@H]1O[C@H](CO)[C@@H](O)[C@H](O)[C@H]1O` [PHLORIZIN], the inhibition [25] is reported as “Active”, the inhibition [26] is reported as “inactive” and the IC50 [27] is reported as 17 µM. It also gave an IC50 [28] of 340 µM.

`C=C[C@H]1CN2CC[C@H]1C[C@H]2[C@H](O)c1ccnc2ccc(OC)cc12` [QUININE] gave an IC50 (Plasmodium falciparum [1]) of 74 nM and an IC50 (Plasmodium falciparum [2]) of 77.1 nM.
